According to ChEMBL document CHEMBL1667766, “Synthesis of elastin based peptides conjugated to benzisoxazole as a new class of potent antimicrobials--A novel approach to enhance biocompatibility” (2011):
In brackets after ≈: the same amount, converted by molar mass. *1 amine or outer side, *2 acyl side, *3 side chain or, on linkers, in order; H or OH if unused. Where a SMILES comes first, the peptide text is derived from it. [ ]: non-standard residue; d: D form. The star is where a group is joined. X2 = CC(C)[C@H](N[*:1])C(=O)NC(=O)[*:2]; X1 = Fc1ccc2c(C3CCN(*)CC3)noc2c1; Boc = CC(C)(C)OC(=O)*; OcHex = C1CCC(O*)CC1

What was measured:
Assay type in all cases: functional
Escherichia coli [1] = assay: Antimicrobial activity against Escherichia coli after 72 hrs by microdilution method
Xanthomonas oryzae [2] = assay: Antimicrobial activity against Xanthomonas oryzae after 72 hrs by microdilution method
Aspergillus flavus [3] = assay: Antifungal activity against Aspergillus flavus after 72 hrs by microdilution method
Staphylococcus [4] = assay: Antimicrobial activity against coagulase positive Staphylococcus after 72 hrs by microdilution method
Aspergillus niger [5] = assay: Antifungal activity against Aspergillus niger after 72 hrs by microdilution method
Klebsiella pneumoniae [6] = assay: Antimicrobial activity against Klebsiella pneumoniae after 72 hrs by microdilution method
Fusarium oxysporum [7] = assay: Antifungal activity against Fusarium oxysporum after 72 hrs by microdilution method
Klebsiella pneumoniae [8] = assay: Antimicrobial activity against Klebsiella pneumoniae after 24 hrs by agar well diffusion method
Summary of the method: (§1)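 Bacteria grown in nutrient broth at 37 °C for 24 h, subcultured in 25 mL broth at room temperature, then spread on nutrient agar. Wells (6 mm cork borer) filled with 0.1 mL test solution in DMSO, prepared from a 1 mg/mL stock. Amoxicillin as reference, DMSO as negative control. Plates kept 24 h at 37 °C; inhibition zone measured in mm.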

Aspergillus flavus [9] = assay: Antifungal activity against Aspergillus flavus after 24 hrs by agar well diffusion method
Summary of the method: (§2)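 Fungi subcultured in 25 mL nutrient broth for one day to give inoculum, then spread on solidified Sabouraud agar. Wells punched with a 6 mm cork borer and filled with 0.1 mL test solution in DMSO, prepared from a 1 mg/mL stock. Bavistin as reference, DMSO as negative control. Read-out is inhibition zone diameter (mm).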

Aspergillus niger [10] = assay: Antifungal activity against Aspergillus niger after 24 hrs by agar well diffusion method; summary of the method: as §2
Xanthomonas oryzae [11] = assay: Antimicrobial activity against Xanthomonas oryzae after 24 hrs by agar well diffusion method
Staphylococcus [12] = assay: Antimicrobial activity against coagulase positive Staphylococcus after 24 hrs by agar well diffusion method; summary of the method: as §1
Fusarium oxysporum [13] = assay: Antifungal activity against Fusarium oxysporum after 24 hrs by agar well diffusion method; summary of the method: as §2
Escherichia coli [14] = assay: Antimicrobial activity against Escherichia coli after 24 hrs by agar well diffusion method; summary of the method: as §1

SMILES	MIC (Escherichia coli [1]) [µg/mL]	MIC (Xanthomonas oryzae [2]) [µg/mL]	MIC (Aspergillus flavus [3]) [µg/mL]	MIC (Staphylococcus [4]) [µg/mL]	MIC (Aspergillus niger [5]) [µg/mL]	MIC (Klebsiella pneumoniae [6]) [µg/mL]	MIC (Fusarium oxysporum [7]) [µg/mL]	inhibition zone (IZ) (Klebsiella pneumoniae [8]) [mm]	inhibition zone (IZ) (Aspergillus flavus [9]) [mm]	inhibition zone (IZ) (Aspergillus niger [10]) [mm]	inhibition zone (IZ) (Xanthomonas oryzae [11]) [mm]	inhibition zone (IZ) (Staphylococcus [12]) [mm]	inhibition zone (IZ) (Fusarium oxysporum [13]) [mm]	inhibition zone (IZ) (Escherichia coli [14]) [mm]
CC(C)(C)OC(=O)N[C@@H](Cc1ccccc1)C(=O)O	> 50	> 50	> 50	> 50	> 50	> 50	> 50	–	–	–	–	–	–	–
N[C@@H](Cc1ccccc1)C(=O)N1CCC(c2noc3cc(F)ccc23)CC1.O=C(O)C(F)(F)F	20	15	22	18	18	16	21	10	11	16	11	9	14	14
N[C@@H](Cc1c[nH]c2ccccc12)C(=O)N1CCC(c2noc3cc(F)ccc23)CC1.O=C(O)C(F)(F)F	38	26	41	36	32	31	39	5	4	11	6	4	7	8
N[C@@H](Cc1ccc(O)cc1)C(=O)N1CCC(c2noc3cc(F)ccc23)CC1.O=C(O)C(F)(F)F	40	29	43	39	34	34	41	4	3	10	5	4	6	7
CC[C@@H](C)[C@H](NC(=O)CNC(=O)CN)C(=O)N1CCC[C@H]1C(=O)N1CCC(c2noc3cc(F)ccc23)CC1.O=C(O)C(F)(F)F	15	12	16	14	13	12	17	14	14	22	15	12	18	20
Fc1ccc2c(C3CCNCC3)noc2c1	> 50	> 50	> 50	> 50	> 50	> 50	> 50	3	2	3	4	3	4	3
CC[C@@H](C)[C@H](NC(=O)CNC(=O)CNC(=O)OC(C)(C)C)C(=O)N1CCC[C@H]1C(=O)O	> 50	> 50	> 50	> 50	> 50	> 50	> 50	–	–	–	–	–	–	–
CC(C)(C)OC(=O)N[C@@H](Cc1c[nH]c2ccccc12)C(=O)O	> 50	> 50	> 50	> 50	> 50	> 50	> 50	–	–	–	–	–	–	–
CC(C)[C@H](NC(=O)CNC(=O)[C@@H]1CCCN1C(=O)[C@H](Cc1ccccc1)NC(=O)CNC(=O)[C@H](CCC(=O)OC1CCCCC1)NC(=O)CNC(=O)OC(C)(C)C)C(=O)NCC(=O)N[C@H](C(=O)N1CCC[C@H]1C(=O)NCC(=O)N[C@H](C(=O)NCC(=O)N[C@H](C(=O)N1CCC[C@H]1C(=O)NCC(=O)N[C@H](C(=O)NCC(=O)N[C@H](C(=O)N1CCC[C@H]1C(=O)NCC(=O)N[C@@H](Cc1ccccc1)C(=O)NCC(=O)N[C@@H](Cc1ccccc1)C(=O)N1CCC[C@H]1C(=O)NCC(=O)N[C@@H](Cc1ccccc1)C(=O)NCC(=O)N[C@@H](Cc1ccccc1)C(=O)N1CCC[C@H]1C(=O)O)C(C)C)C(C)C)C(C)C)C(C)C)C(C)C (Boc-GE(OcHex)GFPGVGVPGVGVPGVGVPGFGFPGFGFP-OH)	> 50	> 50	> 50	> 50	> 50	> 50	> 50	–	–	–	–	–	–	–
CC(C)[C@H](NC(=O)CNC(=O)[C@@H]1CCCN1C(=O)[C@H](Cc1ccccc1)NC(=O)CNC(=O)[C@H](Cc1ccccc1)NC(=O)CNC(=O)[C@@H]1CCCN1C(=O)[C@H](Cc1ccccc1)NC(=O)CNC(=O)[C@@H](NC(=O)CNC(=O)[C@@H]1CCCN1C(=O)[C@@H](NC(=O)NC(=O)[C@@H](NC(=O)CNC(=O)[C@@H]1CCCN1C(=O)[C@H](Cc1ccccc1)NC(=O)CNC(=O)[C@H](CCC(=O)OC1CCCCC1)NC(=O)CNC(=O)OC(C)(C)C)C(C)C)C(C)C)C(C)C)C(=O)NCC(=O)N[C@H](C(=O)N1CCC[C@H]1C(=O)NCC(=O)N[C@H](C(=O)NCC(=O)N[C@@H](Cc1ccccc1)C(=O)N1CCC[C@H]1C(=O)O)C(C)C)C(C)C (Boc-GE(OcHex)GFPG[X2]VPGVGFPGFGFPGVGVPGVGFP-OH)	> 50	> 50	> 50	> 50	> 50	> 50	> 50	–	–	–	–	–	–	–
CC(C)(C)OC(=O)NCC(=O)N[C@@H](Cc1ccccc1)C(=O)NCC(=O)N[C@@H](Cc1ccccc1)C(=O)N1CCC[C@H]1C(=O)O (Boc-GFGFP-OH)	> 50	> 50	> 50	> 50	> 50	> 50	> 50	–	–	–	–	–	–	–
C[C@H](NC(=O)CNC(=O)CNC(=O)OC(C)(C)C)C(=O)N1CCC[C@H]1C(=O)O (Boc-GGAP-OH)	> 50	> 50	> 50	> 50	> 50	> 50	> 50	–	–	–	–	–	–	–
CC(C)(C)OC(=O)NCC(=O)NCC(=O)N[C@@H](Cc1ccccc1)C(=O)N1CCC[C@H]1C(=O)O (Boc-GGFP-OH)	> 50	> 50	> 50	> 50	> 50	> 50	> 50	–	–	–	–	–	–	–
CC(C)[C@H](NC(=O)CNC(=O)OC(C)(C)C)C(=O)NCC(=O)N[C@H](C(=O)N1CCC[C@H]1C(=O)O)C(C)C (Boc-GVGVP-OH)	> 50	> 50	> 50	> 50	> 50	> 50	> 50	–	–	–	–	–	–	–
CC(C)[C@H](NC(=O)CNC(=O)[C@@H]1CCCN1C(=O)[C@H](Cc1ccccc1)NC(=O)CNC(=O)[C@H](CCC(=O)O)NC(=O)CN)C(=O)NCC(=O)N[C@H](C(=O)N1CCC[C@H]1C(=O)NCC(=O)N[C@H](C(=O)NCC(=O)N[C@H](C(=O)N1CCC[C@H]1C(=O)NCC(=O)N[C@H](C(=O)NCC(=O)N[C@H](C(=O)N1CCC[C@H]1C(=O)NCC(=O)N[C@@H](Cc1ccccc1)C(=O)NCC(=O)N[C@@H](Cc1ccccc1)C(=O)N1CCC[C@H]1C(=O)NCC(=O)N[C@@H](Cc1ccccc1)C(=O)NCC(=O)N[C@@H](Cc1ccccc1)C(=O)N1CCC[C@H]1C(=O)N1CCC(c2noc3cc(F)ccc23)CC1)C(C)C)C(C)C)C(C)C)C(C)C)C(C)C.O=C(O)C(F)(F)F (H-GEGFPGVGVPGVGVPGVGVPGFGFPGFGFP-X1)	10	9	3	11	3	9	4	17	32	36	18	20	31	15
CC(C)[C@H](NC(=O)CNC(=O)[C@@H]1CCCN1C(=O)[C@H](Cc1ccccc1)NC(=O)CNC(=O)[C@H](Cc1ccccc1)NC(=O)CNC(=O)[C@@H]1CCCN1C(=O)[C@H](Cc1ccccc1)NC(=O)CNC(=O)[C@@H](NC(=O)CNC(=O)[C@@H]1CCCN1C(=O)[C@@H](NC(=O)NC(=O)[C@@H](NC(=O)CNC(=O)[C@@H]1CCCN1C(=O)[C@H](Cc1ccccc1)NC(=O)CNC(=O)[C@H](CCC(=O)O)NC(=O)CN)C(C)C)C(C)C)C(C)C)C(=O)NCC(=O)N[C@H](C(=O)N1CCC[C@H]1C(=O)NCC(=O)N[C@H](C(=O)NCC(=O)N[C@@H](Cc1ccccc1)C(=O)N1CCC[C@H]1C(=O)N1CCC(c2noc3cc(F)ccc23)CC1)C(C)C)C(C)C.O=C(O)C(F)(F)F (H-GEGFPG[X2]VPGVGFPGFGFPGVGVPGVGFP-X1)	12	10	4	13	4	10	5	11	28	34	14	16	28	12
CC1(C)S[C@@H]2[C@H](NC(=O)[C@H](N)c3ccc(O)cc3)C(=O)N2[C@H]1C(=O)O [AMOXICILLIN]	24 (≈ 65.7 µM)	18 (≈ 49.3 µM)	–	23 (≈ 62.9 µM)	–	20 (≈ 54.7 µM)	–	8	–	–	8	7	–	11
COC(=O)Nc1nc2ccccc2[nH]1 [CARBENDAZIM]	–	–	26 (≈ 136 µM)	–	22 (≈ 115 µM)	–	25 (≈ 131 µM)	–	7	12	–	–	10	–
